# Data as given in publication PMC12752248 (BMC Biotechnology, 2025).
# Like-named read-outs stand apart in the source and are kept apart here. Marks after values point to notes of the source that are not given here.
# Tests used:
# BJ6PAD-N [1] = assay: Specific enzyme activity towards phenolic acid substrates, BJ6PAD-N; assay type: biochemical, Bacillus subtilis J6; details: BJ6PAD-N vs BJ6PAD
# Method in brief: (§1)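 Both purified His-tagged enzymes were reacted at 37 ℃ in 50 mmol/L citrate-Na₂HPO₄ pH 6.0 for 5 min with three hydroxycinnamic acids at 10 mmol/L or sinapic-type acid at 6 mmol/L. Reactions were stopped with methanol, with an enzyme-free buffer control. Remaining substrate was measured by C18 HPLC at 280 nm. One IU is 1 µmol substrate converted/min; protein was by BCA, giving IU/mg. Done in triplicate.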
# BJ6PAD-N [2] = target: T1, BJ6PAD-N (Bacillus subtilis, UniProt O07006); assay: as above; assay type: biochemical, Bacillus subtilis J6; details: 37 ℃, pH 6.0; pCA, FA, CafA 10 mmol/L, SA 6 mmol/L
# T1 sequence (O07006 with tags, fused parts or gaps A39G/H105Y/L108V/E129D/F132Y/K134N/E136A/V138I/D139N/E142T/V143L/K146E): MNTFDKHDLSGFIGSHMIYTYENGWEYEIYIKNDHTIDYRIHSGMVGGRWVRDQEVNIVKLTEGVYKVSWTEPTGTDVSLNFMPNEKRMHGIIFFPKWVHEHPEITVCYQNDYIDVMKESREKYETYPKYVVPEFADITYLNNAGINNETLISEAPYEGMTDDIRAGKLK
# Method in brief: as §1
# BJ6PAD [3] = target: T2, BJ6PAD (Bacillus subtilis, UniProt O07006); assay: Isothermal titration calorimetry of enzyme-substrate interaction, BJ6PAD; assay type: binding, Bacillus subtilis J6
# T2 sequence (O07006 with tags, fused parts or gaps A39G/H105Y/L108V/E129D/F132Y/K134N/E136A/V138I/D139N/E142T/V143L/K146E): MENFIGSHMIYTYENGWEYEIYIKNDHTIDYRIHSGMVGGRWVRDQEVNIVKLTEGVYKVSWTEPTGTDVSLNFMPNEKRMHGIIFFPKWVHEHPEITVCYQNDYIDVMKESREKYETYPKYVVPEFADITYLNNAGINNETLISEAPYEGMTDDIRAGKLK
# Method in brief: (§2)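 Ni-purified His-tagged enzyme, eluted in […] buffer pH 7.9–8.1, was placed in the cell at 0.02 mmol/L. Each of four phenolic acid substrates (0.2 mmol/L in the same buffer) was in the syringe. All solutions were degassed 10 min. Twenty 2 µL injections were given 150 s apart at 37 °C with 350 rpm stirring. Thermodynamic parameters came from an independent-site model fit, in triplicate.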
# BJ6PAD-N [4] = target: T1, BJ6PAD-N; assay: Isothermal titration calorimetry of enzyme-substrate interaction, BJ6PAD-N; assay type: binding, Bacillus subtilis J6
# Method in brief: as §2
# BJ6PAD-N [5] = target: T1, BJ6PAD-N; assay: Enzymatic kinetic parameters; assay type: biochemical, Bacillus subtilis J6
# BJ6PAD [6] = target: T2, BJ6PAD; assay: Specific enzyme activity towards phenolic acid substrates, BJ6PAD; assay type: biochemical, Bacillus subtilis J6; details: 37 ℃, pH 6.0; pCA, FA, CafA 10 mmol/L, SA 6 mmol/L
# Method in brief: as §1
# BJ6PAD [7] = target: T2, BJ6PAD; assay: Enzymatic kinetic parameters; assay type: biochemical, Bacillus subtilis J6
# BJ6PAD-N [8] = target: T1, BJ6PAD-N; assay: Effects of metal ions and chemical reagents on enzyme activity, BJ6PAD-N; assay type: biochemical, Bacillus subtilis J6; details: 60 min incubation, no additive = 100%
# Method in brief: (§3)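 His-tagged enzyme was expressed in E. coli BL21(DE3) and Ni-agarose purified. It was incubated 60 min with each metal ion (K⁺, Mg²⁺, Ca²⁺, Fe²⁺, Mn²⁺, Cu²⁺, Zn²⁺), EDTA, SDS or Triton X-100 at final concentrations of 1 or 5 mmol/L. Activity was then assayed in 50 mmol/L citrate-Na₂HPO₄ pH 6.0 at 37 ℃ for 5 min, stopped with methanol, with residual substrate by C18 HPLC at 280 nm. Done in triplicate.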
# BJ6PAD [9] = target: T2, BJ6PAD; assay: Effects of metal ions and chemical reagents on enzyme activity, BJ6PAD; assay type: biochemical, Bacillus subtilis J6; details: 60 min incubation, no additive = 100%
# Method in brief: as §3
# BJ6PAD-N [10] = assay: Enzymatic kinetic parameters; assay type: biochemical, Bacillus subtilis J6; details: BJ6PAD-N vs BJ6PAD
# [11] = substrate: O=C(O)C=Cc1ccc(O)cc1; assay: Enzymatic kinetic parameters; assay type: biochemical, Bacillus subtilis J6; details: pH 6.0
Molecule,Increase of specific enzyme activity of BJ6PAD-N compared with BJ6PAD (BJ6PAD-N [1]) [%],Specific enzyme activity (BJ6PAD-N [2]),"ΔG (BJ6PAD [3]; ITC, 37 °C) [kJ/mol]","ΔH (BJ6PAD [3]; ITC, 37 °C) [kJ/mol]","ΔG (BJ6PAD-N [4]; ITC, 37 °C) [kJ/mol]","ΔH (BJ6PAD-N [4]; ITC, 37 °C) [kJ/mol]","ΔS (BJ6PAD-N [4]; ITC, 37 °C) [kJ/mol·K]",Km (BJ6PAD-N [5]) [mM],Vmax (BJ6PAD-N [5]),kcat (BJ6PAD-N [5]),Specific enzyme activity (BJ6PAD [6]),Km (BJ6PAD [7]) [mM],Vmax (BJ6PAD [7]),kcat (BJ6PAD [7]),also measured
O=C(O)/C=C/c1ccc(O)cc1 [p-coumaric acid],18.65,248.96 ± 1.59^a IU/mg,-28.94,-61.55,-28.50,-6.05,0.07,–,–,–,209.82 ± 1.41^b IU/mg,–,–,–,Kd (BJ6PAD [3]): 12.8 µM; Kd (BJ6PAD-N [4]): 16.3 µM
O=C(O)/C=C/c1ccc(O)c(O)c1 [caffeic acid],9.25,100.88 ± 3.71^a IU/mg,-31.89,-35.33,-30.51,-62.34,-0.10,3.03 ± 0.12,139.3 ± 5.70^ab IU/mg,46.39 ± 1.55^ab s^− 1,92.34 ± 0.57^b IU/mg,3.54 ± 1.05,137.1 ± 8.87^b IU/mg,43.67 ± 3.61^b s^− 1,Kd (BJ6PAD [3]): 4.23 µM; Kd (BJ6PAD-N [4]): 7 µM
[K+] [K^+],–,–,–,–,–,–,–,–,–,–,–,–,–,–,Residual enzyme activity (BJ6PAD-N [8]; 1 mmol/L additive): 96.63 ± 2.16^a %; Residual enzyme activity (BJ6PAD-N [8]; 5 mmol/L additive): 89.61 ± 1.14^a %; Residual enzyme activity (BJ6PAD [9]; 1 mmol/L additive): 104.96 ± 0.24^b %; Residual enzyme activity (BJ6PAD [9]; 5 mmol/L additive): 98.61 ± 1.46^b %
"CCCCCCCCCCCCOS(=O)(=O)[O-].[Na+] [SDS, sodium dodecyl sulfate]",–,–,–,–,–,–,–,–,–,–,–,–,–,–,Residual enzyme activity (BJ6PAD-N [8]; 1 mmol/L additive): 80.5 ± 0.91^b %; Residual enzyme activity (BJ6PAD [9]; 1 mmol/L additive): 67.75 ± 1.3^a %
BJ6PAD (Bacillus subtilis subsp. subtilis str. 168) (protein) MENFIGSHMIYTYENGWEYEIYIKNDHTIDYRIHSGMVGGRWVRDQEVNIVKLTEGVYKVSWTEPTGTDVSLNFMPNEKRMHGIIFFPKWVHEHPEITVCYQNDYIDVMKESREKYETYPKYVVPEFADITYLNNAGINNETLISEAPYEGMTDDIRAGKLK,–,–,–,–,–,–,–,–,–,–,–,–,–,–,Km [11]: 6.87 ± 0.36^b mmol/L; Vmax [11]: 335 ± 5.45 µmol/min/mg; kcat [11]: 107 ± 1.42 s⁻¹; kcat/Km [11]: 15600 ± 1070 M⁻¹ s⁻¹
BJ6PAD-N (Bacillus subtilis subsp. subtilis str. 168) (protein) MNTFDKHDLSGFIGSHMIYTYENGWEYEIYIKNDHTIDYRIHSGMVGGRWVRDQEVNIVKLTEGVYKVSWTEPTGTDVSLNFMPNEKRMHGIIFFPKWVHEHPEITVCYQNDYIDVMKESREKYETYPKYVVPEFADITYLNNAGINNETLISEAPYEGMTDDIRAGKLK,–,–,–,–,–,–,–,–,–,–,–,–,–,–,Km [11]: 11.85 ± 0.56^a mmol/L; Vmax [11]: 536.4 ± 2.55 µmol/min/mg; kcat [11]: 179 ± 3.41 s⁻¹; kcat/Km [11]: 15070 ± 80 M⁻¹ s⁻¹

# The next lines start with results.
Increase of specific enzyme activity of BJ6PAD-N compared with BJ6PAD (BJ6PAD-N [1]) [%],Specific enzyme activity (BJ6PAD-N [2]),"ΔG (BJ6PAD [3]; ITC, 37 °C) [kJ/mol]","ΔH (BJ6PAD [3]; ITC, 37 °C) [kJ/mol]","ΔG (BJ6PAD-N [4]; ITC, 37 °C) [kJ/mol]","ΔH (BJ6PAD-N [4]; ITC, 37 °C) [kJ/mol]","ΔS (BJ6PAD-N [4]; ITC, 37 °C) [kJ/mol·K]",Km (BJ6PAD-N [5]) [mM],Vmax (BJ6PAD-N [5]),kcat (BJ6PAD-N [5]),Specific enzyme activity (BJ6PAD [6]),Km (BJ6PAD [7]) [mM],Vmax (BJ6PAD [7]),kcat (BJ6PAD [7]),Molecule,also measured
18.37,178.56 ± 1.58^a IU/mg,-35.08,-21.48,-25.17,-2.63,0.07,8.42 ± 0.19,337.97 ± 7.10^a IU/mg,112.54 ± 1.93^a s^− 1,150.85 ± 2.15^b IU/mg,4.62 ± 0.01,229.73 ± 4.95^b IU/mg,73.17 ± 1.29^b s^− 1,COc1cc(/C=C/C(=O)O)ccc1O [ferulic acid],"Kd (BJ6PAD [3]; ITC, 37 °C): 1.25 µM; ΔS (BJ6PAD [3]; ITC, 37 °C): 0.04 kJ/mol·K; Kd (BJ6PAD-N [4]; ITC, 37 °C): 59.4 µM"
34.83,23.42 ± 0.02^a IU/mg,-27.94,-42.87,-30.70,-0.41,0.10,1.25 ± 0.11,29.48 ± 1.23^a IU/mg,9.82 ± 0.33^a s^− 1,17.37 ± 0.64^b IU/mg,4.19 ± 1.13,35.02 ± 6.03^a IU/mg,11.15 ± 1.57^a s^− 1,COc1cc(/C=C/C(=O)O)cc(OC)c1O [sinapic acid],"Kd (BJ6PAD [3]; ITC, 37 °C): 19.3 µM; Kd (BJ6PAD-N [4]; ITC, 37 °C): 7.02 µM; Decrease in Km value of BJ6PAD-N compared with BJ6PAD (BJ6PAD-N [10]): 70.17%; Increase of catalytic efficiency (kcat/Km) of BJ6PAD-N over BJ6PAD (BJ6PAD-N [10]): 1.93 fold"
